Data taken from ChEMBL document CHEMBL5058577, “EUbOPEN Chemogenomics Library 2 (Multiplex)” (2022).

Tested on: Fibroblast
Assay: Multiplex assay against human fibroblast
Format: toxicity, cell-based
Outline: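 Cells were classed with CellPathfinder machine-learning gating, first as Hoechst high-intensity objects or normal cells, then (normal cells) as healthy, pyknosed or fragmented nuclei, and finally (pyknosed cells) as mitotic or apoptotic. Staining of live cells at seeding used Hoechst33342, BioTracker Green Microtubule Cytoskeleton Dye, MitoTracker Red and Annexin V Alexa Fluor 680, with imaging on a CQ1 microscope at 37°C and 5% CO2 after compound addition. Tubulin, mitochondrial-mass and membrane-permeability phenotypes are per cents of healthy-nucleus cells.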

[1] = 12 h, 1 µM, compound concentration 1 uM, replicate 1
[2] = 12 h, 1 µM, compound concentration 1 uM, replicate 2
[3] = 12 h, 10 µM, compound concentration 10 uM, replicate 1
[4] = 12 h, 10 µM, compound concentration 10 uM, replicate 2
[5] = 24 h, 1 µM, compound concentration 1 uM, replicate 1
[6] = 24 h, 1 µM, compound concentration 1 uM, replicate 2
[7] = 24 h, 10 µM, compound concentration 10 uM, replicate 1
[8] = 24 h, 10 µM, compound concentration 10 uM, replicate 2
[9] = 48 h, 1 µM, compound concentration 1 uM, replicate 1
[10] = 48 h, 1 µM, compound concentration 1 uM, replicate 2
[11] = 48 h, 10 µM, compound concentration 10 uM, replicate 1
[12] = 48 h, 10 µM, compound concentration 10 uM, replicate 2

CCCOc1ccc2[nH]cc(C3=CCNCC3)c2n1.Cl
Population Apoptotic (%) [1]: 42%
Population Fragmented Nuclei (%) [1]: 13%
Population Healthy Nuclei (%) [1]: 71%
Population Hoechst High Intensity Objects (%) [1]: 2%
Population Membrane Permeable-Phenotype (%) [1]: 0%
Population Mitochondria Different-Phenotype (%) [1]: 6%
Population Mitotic Cells (%) [1]: 57%
Population Normal (%) [1]: 97%
Population Pyknosed Nuclei (%) [1]: 15%
Population Tubulin-Different-Phenotype (%) [1]: 27%
Total Cell Count [1]: 143
Population Apoptotic (%) [2]: 48%
Population Fragmented Nuclei (%) [2]: 25%
Population Healthy Nuclei (%) [2]: 52%
Population Hoechst High Intensity Objects (%) [2]: 0%
Population Membrane Permeable-Phenotype (%) [2]: 8%
Population Mitochondria Different-Phenotype (%) [2]: 2%
Population Mitotic Cells (%) [2]: 51%
Population Normal (%) [2]: 99%
Population Pyknosed Nuclei (%) [2]: 21%
Population Tubulin-Different-Phenotype (%) [2]: 47%
Total Cell Count [2]: 137
Population Apoptotic (%) [3]: 70%
Population Fragmented Nuclei (%) [3]: 16%
Population Healthy Nuclei (%) [3]: 70%
Population Hoechst High Intensity Objects (%) [3]: 4%
Population Membrane Permeable-Phenotype (%) [3]: 0%
Population Mitochondria Different-Phenotype (%) [3]: 12%
Population Mitotic Cells (%) [3]: 29%
Population Normal (%) [3]: 95%
Population Pyknosed Nuclei (%) [3]: 13%
Population Tubulin-Different-Phenotype (%) [3]: 41%
Total Cell Count [3]: 133
Population Apoptotic (%) [4]: 40%
Population Fragmented Nuclei (%) [4]: 31%
Population Healthy Nuclei (%) [4]: 48%
Population Hoechst High Intensity Objects (%) [4]: 2%
Population Membrane Permeable-Phenotype (%) [4]: 1%
Population Mitochondria Different-Phenotype (%) [4]: 10%
Population Mitotic Cells (%) [4]: 60%
Population Normal (%) [4]: 97%
Population Pyknosed Nuclei (%) [4]: 20%
Population Tubulin-Different-Phenotype (%) [4]: 59%
Total Cell Count [4]: 125
Population Apoptotic (%) [5]: 57%
Population Fragmented Nuclei (%) [5]: 14%
Population Healthy Nuclei (%) [5]: 76%
Population Hoechst High Intensity Objects (%) [5]: 2%
Population Membrane Permeable-Phenotype (%) [5]: 0%
Population Mitochondria Different-Phenotype (%) [5]: 6%
Population Mitotic Cells (%) [5]: 42%
Population Normal (%) [5]: 97%
Population Pyknosed Nuclei (%) [5]: 9%
Population Tubulin-Different-Phenotype (%) [5]: 20%
Total Cell Count [5]: 155
Population Apoptotic (%) [6]: 38%
Population Fragmented Nuclei (%) [6]: 28%
Population Healthy Nuclei (%) [6]: 52%
Population Hoechst High Intensity Objects (%) [6]: 0%
Population Membrane Permeable-Phenotype (%) [6]: 5%
Population Mitochondria Different-Phenotype (%) [6]: 5%
Population Mitotic Cells (%) [6]: 61%
Population Normal (%) [6]: 100%
Population Pyknosed Nuclei (%) [6]: 18%
Population Tubulin-Different-Phenotype (%) [6]: 40%
Total Cell Count [6]: 140
Population Apoptotic (%) [7]: 61%
Population Fragmented Nuclei (%) [7]: 23%
Population Healthy Nuclei (%) [7]: 64%
Population Hoechst High Intensity Objects (%) [7]: 1%
Population Membrane Permeable-Phenotype (%) [7]: 0%
Population Mitochondria Different-Phenotype (%) [7]: 12%
Population Mitotic Cells (%) [7]: 38%
Population Normal (%) [7]: 98%
Population Pyknosed Nuclei (%) [7]: 11%
Population Tubulin-Different-Phenotype (%) [7]: 36%
Total Cell Count [7]: 159
Population Apoptotic (%) [8]: 50%
Population Fragmented Nuclei (%) [8]: 20%
Population Healthy Nuclei (%) [8]: 68%
Population Hoechst High Intensity Objects (%) [8]: 2%
Population Membrane Permeable-Phenotype (%) [8]: 4%
Population Mitochondria Different-Phenotype (%) [8]: 8%
Population Mitotic Cells (%) [8]: 50%
Population Normal (%) [8]: 97%
Population Tubulin-Different-Phenotype (%) [8]: 61%
Total Cell Count [8]: 107
Population Apoptotic (%) [9]: 69%
Population Fragmented Nuclei (%) [9]: 17%
Population Healthy Nuclei (%) [9]: 74%
Population Hoechst High Intensity Objects (%) [9]: 2%
Population Membrane Permeable-Phenotype (%) [9]: 0%
Population Mitochondria Different-Phenotype (%) [9]: 5%
Population Mitotic Cells (%) [9]: 30%
Population Normal (%) [9]: 97%
Population Pyknosed Nuclei (%) [9]: 8%
Population Tubulin-Different-Phenotype (%) [9]: 23%
Total Cell Count [9]: 162
Population Apoptotic (%) [10]: 64%
Population Fragmented Nuclei (%) [10]: 36%
Population Healthy Nuclei (%) [10]: 53%
Population Hoechst High Intensity Objects (%) [10]: 4%
Population Membrane Permeable-Phenotype (%) [10]: 5%
Population Mitochondria Different-Phenotype (%) [10]: 2%
Population Mitotic Cells (%) [10]: 35%
Population Normal (%) [10]: 95%
Population Pyknosed Nuclei (%) [10]: 9%
Population Tubulin-Different-Phenotype (%) [10]: 40%
Total Cell Count [10]: 147
Population Apoptotic (%) [11]: 73%
Population Fragmented Nuclei (%) [11]: 21%
Population Healthy Nuclei (%) [11]: 65%
Population Hoechst High Intensity Objects (%) [11]: 2%
Population Membrane Permeable-Phenotype (%) [11]: 0%
Population Mitochondria Different-Phenotype (%) [11]: 9%
Population Mitotic Cells (%) [11]: 26%
Population Normal (%) [11]: 97%
Population Pyknosed Nuclei (%) [11]: 13%
Population Tubulin-Different-Phenotype (%) [11]: 45%
Total Cell Count [11]: 150
Population Apoptotic (%) [12]: 60%
Population Fragmented Nuclei (%) [12]: 32%
Population Healthy Nuclei (%) [12]: 62%
Population Hoechst High Intensity Objects (%) [12]: 5%
Population Membrane Permeable-Phenotype (%) [12]: 4%
Population Mitochondria Different-Phenotype (%) [12]: 13%
Population Mitotic Cells (%) [12]: 40%
Population Normal (%) [12]: 94%
Population Pyknosed Nuclei (%) [12]: 4%
Population Tubulin-Different-Phenotype (%) [12]: 44%
Total Cell Count [12]: 116
